In the library only some 5.8% were active in any assay of this set; here they are far more common.
GASC1 inh: KDM4C (human) demethylase inhibition; Q9H3R0; GST-KDM4C 2-372, H3K9me3 peptide, LANCE TR-FRET; inhibition, % at 12.5 µM; 0.15% of 96,000 active;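 active means mean replicate inhibition above about 25%, with at least 55% of replicates also reaching it, limit read from the data, passing the limit was not always enough; inconclusive means only one of those two conditions met; inactive means neither condition met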
Target sequence (Q9H3R0 2-372 limits assumed): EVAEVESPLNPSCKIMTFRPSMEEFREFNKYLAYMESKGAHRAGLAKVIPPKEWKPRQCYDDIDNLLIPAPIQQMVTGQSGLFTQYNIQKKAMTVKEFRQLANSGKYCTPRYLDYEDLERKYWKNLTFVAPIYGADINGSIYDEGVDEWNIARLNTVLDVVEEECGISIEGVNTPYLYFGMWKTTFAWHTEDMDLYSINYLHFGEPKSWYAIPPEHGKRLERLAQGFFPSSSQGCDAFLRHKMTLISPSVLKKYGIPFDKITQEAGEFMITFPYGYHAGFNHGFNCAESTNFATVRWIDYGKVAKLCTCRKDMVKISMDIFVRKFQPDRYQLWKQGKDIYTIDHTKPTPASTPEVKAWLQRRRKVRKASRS
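Material: GST-tagged GASC-1 (JMJD2C) catalytic fragment, aa 2-372 / Quantity: enzyme final amount 10 nM / Medium: HEPES buffer, pH 7.5, plus ascorbate / Doses: one test concentration per compound / Incubation: 30 min reaction, 60 min detection, RT / Measured by: LANCE TR-FRET / Read-out: inhibition from TR-FRET ratio decrease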
T cruzi growth-1: T. cruzi proliferation inhibition. T. cruzi beta-gal in NIH3T3, GalScreen luminescence, 90 h. inhibition, % at 8.34 µM. 5.9% of 77,000 active;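 active means mean inhibition above about 93%, with at least 55% of replicates each passing it, limit read from the data, passing the limit was not always enough; inconclusive means only one of those two conditions holds; inactive means neither condition holds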
Pf Dd2 growth: P. falciparum Dd2 growth inhibition. activity change, % at 10 µM. 2.3% of 94,000 active. SYBR Green, 72 h; active compounds read low. AID 1159554; in the data active means activity change below about -80%; inconclusive means no clear call, values can overlap the other calls
IDH1 R132H inh: IDH1 R132H (human) inhibition. inhibition, % at 10 µM. IDH1 R132H reductase, diaphorase/resazurin fluorescence, 60 min. AID 624101. 0.18% of 70,000 active; in the data active means inhibition above about 34%; inconclusive means no clear call, values can overlap the other calls; inactive means below about 11%
Target sequence (O75874 whole entry R132H): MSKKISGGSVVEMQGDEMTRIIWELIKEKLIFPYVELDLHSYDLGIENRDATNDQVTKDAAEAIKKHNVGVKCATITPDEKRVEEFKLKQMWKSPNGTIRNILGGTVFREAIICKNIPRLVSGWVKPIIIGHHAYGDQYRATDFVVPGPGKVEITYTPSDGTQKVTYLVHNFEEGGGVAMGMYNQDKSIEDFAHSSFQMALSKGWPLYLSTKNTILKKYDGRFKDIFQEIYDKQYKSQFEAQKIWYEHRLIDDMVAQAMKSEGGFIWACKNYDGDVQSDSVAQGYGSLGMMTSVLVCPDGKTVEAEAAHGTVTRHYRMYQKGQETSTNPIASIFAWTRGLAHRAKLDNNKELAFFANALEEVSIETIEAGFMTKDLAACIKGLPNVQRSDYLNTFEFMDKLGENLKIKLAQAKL
T cruzi growth-2: blocks T. cruzi growth in NIH3T3 host cells | shares compounds with T cruzi growth-1 | T. cruzi beta-gal in NIH3T3, GalScreen luminescence, 90 h | inhibition, % at 8.35 µM | 72% of 5,600 active | AID 651739;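 active means mean replicate inhibition above about 95% and at least 55% of replicates individually reaching it, limit read from the data; inconclusive means only one of the two criteria is met; inactive means neither criterion is met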
T cruzi growth-3: inhibitors of T. cruzi proliferation; inhibition, % at 2.09 µM; shares compounds with T cruzi growth-1; AID 651740; 21% of 5,600 active; T. cruzi beta-gal in NIH3T3, GalScreen luminescence, 90 h;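 active means mean inhibition above about 95%, with at least 55% of replicates also reaching it, limit read from the data; inconclusive means meets just one of the two conditions; inactive means meets neither condition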
NIH3T3 tox: kills mouse NIH/3T3 fibroblasts; AID 651742; 14% of 5,600 active; shares compounds with T cruzi growth-1; cytotoxicity (signal decrease), % at 8.35 µM; NIH/3T3 viability, CellTiter-Glo ATP luminescence, 90 h;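 active means mean signal decrease across replicates above about 35% based on untreated-well scatter, with enough replicates individually passing, limit read from the data; inconclusive means no rule stated though some were filed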
3T3 cytotox 2: kills mouse NIH/3T3 fibroblasts | shares compounds with T cruzi growth-1 | NIH/3T3 viability, CellTiter-Glo ATP luminescence, 90 h | inhibition, % at 24.9 µM | 56% of 5,600 active;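 active means mean loss of cell viability signal at or above a set limit, and enough replicates individually reaching it; inconclusive means meets only the mean limit or only the replicate share; inactive means meets neither condition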
Of the large screens only hits and unclear results are named; the others gave an inactive call (follow-up assays come after a bar, where shown).

C/C=C/c1ccc(C2[C@@H]3CN(C(=O)Nc4ccc5c(c4)OCO5)C[C@H]2N3)cc1 (stereo partly specified)	none (no result: T cruzi growth-1, IDH1 R132H inh)
COc1ccccc1C#Cc1ccc2c(c1)O[C@@H](CN(C)Cc1cccnc1)[C@@H](C)CN([C@H](C)CO)S2(=O)=O	none (no result: T cruzi growth-1, IDH1 R132H inh)
CNC[C@@H]1Oc2ncc(C#CCC3CCCC3)cc2C(=O)N([C@H](C)CO)C[C@@H]1C	none
C[C@H]1CN([C@@H](C)CO)C(=O)c2cccc(NC(=O)CCCCCC(=O)Nc3ccccc3N)c2O[C@@H]1CN(C)S(=O)(=O)c1ccccc1	none (no result: T cruzi growth-1, IDH1 R132H inh)
C[C@@H]1CCCCO[C@@H](CN(C)Cc2ccccc2)[C@H](C)CN([C@H](C)CO)C(=O)c2cc(NC(=O)c3ccccc3)ccc2O1	T cruzi growth-1 inconclusive (no result: IDH1 R132H inh) | T cruzi growth-2 114 | T cruzi growth-3 inactive | NIH3T3 tox inactive | 3T3 cytotox 2 55
O=C(CSc1ncccn1)Nc1ccc(I)cc1	none (no result: GASC1 inh, T cruzi growth-1, Pf Dd2 growth)
C[C@@H]1CN([C@H](C)CO)C(=O)c2c(c3ccccc3n2C)-c2ccccc2CO[C@@H]1CN(C)S(=O)(=O)c1ccccc1	none (no result: IDH1 R132H inh)
C[C@@H]1CN([C@@H](C)CO)S(=O)(=O)c2ccc(C#CCN(C)C)cc2O[C@H]1CN(C)Cc1ccc2c(c1)OCO2	T cruzi growth-1 111 | T cruzi growth-2 102 | T cruzi growth-3 inactive | NIH3T3 tox 45 | 3T3 cytotox 2 104
O=C(Nc1cccc(F)c1)N1CCCCN2[C@H](C1)[C@H](c1ccc(C#CC3CC3)cc1)[C@@H]2CO	T cruzi growth-1 118.3 (no result: IDH1 R132H inh) | T cruzi growth-2 109.5 | T cruzi growth-3 inactive | NIH3T3 tox inactive | 3T3 cytotox 2 inactive
CCc1cc(C(=O)OC)c(NC(=O)c2cc(-c3ccccn3)nc3ccc(Cl)cc23)s1	none (no result: GASC1 inh, T cruzi growth-1, Pf Dd2 growth)
COc1ccc(S(=O)(=O)Nc2ccc3c(c2)C(=O)N([C@H](C)CO)C[C@H](C)[C@@H](CN(C)S(=O)(=O)c2ccc(C)cc2)OCCCC[C@@H](C)O3)cc1	none (no result: T cruzi growth-1)
CCCC#Cc1ccc2c(c1)O[C@H](CN(C)C(=O)Nc1ccccc1F)[C@H](C)CN([C@H](C)CO)S2(=O)=O	none (no result: T cruzi growth-1, IDH1 R132H inh)
COCC(=O)Nc1ccc2c(c1)[C@H]1C[C@H](CC(=O)NCc3ccc(-c4ccccc4)cc3)O[C@H](CO)[C@H]1O2	T cruzi growth-1 111.5 | T cruzi growth-2 inactive | T cruzi growth-3 inactive | NIH3T3 tox inactive | 3T3 cytotox 2 inactive
Cc1sc2ncnc(SCC(=O)c3ccc(Cl)cc3)c2c1C	none (no result: GASC1 inh, T cruzi growth-1, Pf Dd2 growth)
C[C@@H]1CN([C@@H](C)CO)S(=O)(=O)c2ccc(-c3ccccc3F)cc2O[C@H]1CN(C)Cc1cccnc1	T cruzi growth-1 101.0 | T cruzi growth-2 100.8 | T cruzi growth-3 96.7 | NIH3T3 tox 56.1 | 3T3 cytotox 2 94.8
C[C@@H]1CCCCO[C@H](CN(C)Cc2ccccc2)[C@H](C)CN([C@H](C)CO)C(=O)c2cc(NS(=O)(=O)c3ccccc3)ccc2O1	T cruzi growth-1 100.8 | T cruzi growth-2 98.2 | T cruzi growth-3 inactive | NIH3T3 tox inactive | 3T3 cytotox 2 41.2
COc1ccc(NC(=O)Nc2ccc3c(c2)C(=O)N([C@H](C)CO)C[C@H](C)[C@@H](CN(C)S(=O)(=O)c2ccc(F)cc2)OCCCC[C@H](C)O3)cc1	T cruzi growth-1 113 | T cruzi growth-2 110 | T cruzi growth-3 inactive | NIH3T3 tox inactive | 3T3 cytotox 2 inactive
O=C(C[C@@H]1C[C@H]2c3cc(NC(=O)CC4CC4)ccc3O[C@H]2[C@H](CO)O1)NCc1cccnc1	T cruzi growth-1 109 | T cruzi growth-2 inactive | T cruzi growth-3 inactive | NIH3T3 tox inactive | 3T3 cytotox 2 inactive
COc1ccc(C2OCC3C2CO[C@H]3c2ccc(OC)c(OC)c2)cc1OC (stereo partly specified)	none (no result: GASC1 inh, T cruzi growth-1, Pf Dd2 growth)
COc1ccc(S(=O)(=O)N(C)C[C@H]2OCCCC[C@H](C)Oc3ccc(NS(=O)(=O)c4ccc(C)cc4)cc3C(=O)N([C@H](C)CO)C[C@@H]2C)cc1	T cruzi growth-1 inconclusive | T cruzi growth-2 109.6 | T cruzi growth-3 inactive | NIH3T3 tox inactive | 3T3 cytotox 2 inactive
C[C@@H]1CN([C@@H](C)CO)C(=O)c2cc(NC(=O)CCCN(C)C)ccc2O[C@@H](C)CCCCO[C@@H]1CN(C)Cc1ccc(C(F)(F)F)cc1	none (no result: IDH1 R132H inh)
Cc1cccc(CN(C)C[C@@H]2Oc3ncc(/C=C/c4ccccc4)cc3C(=O)N([C@H](C)CO)C[C@@H]2C)c1	none
COC(=O)c1ccccc1NC(=O)CSc1ncnc2sc3c(c12)CCC(C)C3 (stereo unspecified)	none (no result: GASC1 inh, T cruzi growth-1, Pf Dd2 growth)
CC(C)CC#Cc1cnc2c(c1)C(=O)N([C@@H](C)CO)C[C@@H](C)[C@H](CN(C)C(=O)C1CCCCC1)O2	T cruzi growth-1 inconclusive | T cruzi growth-2 inconclusive | T cruzi growth-3 inactive | NIH3T3 tox inactive | 3T3 cytotox 2 81.2
C[C@H]1CN([C@@H](C)CO)S(=O)(=O)c2ccc(-c3ccc(C#N)cc3)cc2O[C@H]1CN(C)C(=O)Nc1cc(F)ccc1F	T cruzi growth-1 122.1 | T cruzi growth-2 102.2 | T cruzi growth-3 inactive | NIH3T3 tox inactive | 3T3 cytotox 2 83.5
CCC(=O)N1CC[C@H]2[C@H](CO)Nc3ccc(-c4ccc(C(=O)N(C)C)cc4)cc3[C@H]21	T cruzi growth-1 106.7 (no result: IDH1 R132H inh) | T cruzi growth-2 104.4 | T cruzi growth-3 inactive | NIH3T3 tox inactive | 3T3 cytotox 2 inactive
C[C@@H]1CN([C@@H](C)CO)S(=O)(=O)c2ccc(C3=CCCC3)cc2O[C@H]1CN(C)S(=O)(=O)c1ccc(F)cc1	T cruzi growth-1 116 | T cruzi growth-2 97 | T cruzi growth-3 99 | NIH3T3 tox inactive | 3T3 cytotox 2 27
C[C@@H]1CN([C@H](C)CO)C(=O)c2cc(NC(=O)C3CCCCC3)ccc2O[C@@H](C)CCCCO[C@@H]1CN(C)C(=O)C1CCCCC1	none (no result: IDH1 R132H inh)
Cc1noc(C)c1S(=O)(=O)N(C)C[C@@H]1OCCCC[C@H](C)Oc2ccc(NS(=O)(=O)c3ccc(F)cc3)cc2C(=O)N([C@H](C)CO)C[C@@H]1C	T cruzi growth-1 108.3 | T cruzi growth-2 99.6 | T cruzi growth-3 inactive | NIH3T3 tox inactive | 3T3 cytotox 2 inactive
CC(C)CC#Cc1ccc2c(c1)O[C@H](CN(C)Cc1ccccn1)[C@H](C)CN([C@H](C)CO)S2(=O)=O	T cruzi growth-1 115 | T cruzi growth-2 106 | T cruzi growth-3 inactive | NIH3T3 tox inactive | 3T3 cytotox 2 107
O=C(CSc1nc(Nc2ccccc2)nc(Nc2ccccc2)n1)N1CCN(c2ccccc2)CC1	none (no result: GASC1 inh, T cruzi growth-1, Pf Dd2 growth)
C[C@@H]1CN([C@H](C)CO)C(=O)c2c(c3ccccc3n2C)-c2ccccc2CO[C@H]1CN(C)Cc1ccccc1C(F)(F)F	none (no result: T cruzi growth-1, IDH1 R132H inh)
COc1ccc(CN(C)C[C@H]2OCCCC[C@@H](C)Oc3ccc(NC(=O)Nc4ccc(OC)cc4)cc3C(=O)N([C@@H](C)CO)C[C@H]2C)cc1	T cruzi growth-1 104.5 | T cruzi growth-2 103.3 | T cruzi growth-3 inactive | NIH3T3 tox inactive | 3T3 cytotox 2 105.7
COc1ccccc1S(=O)(=O)N(C)C[C@H]1Oc2cc(C#CCC(C)C)ccc2S(=O)(=O)N([C@@H](C)CO)C[C@@H]1C	T cruzi growth-1 inconclusive | T cruzi growth-2 inconclusive | T cruzi growth-3 113.7 | NIH3T3 tox inactive | 3T3 cytotox 2 98.5

Screens: PubChem BioAssay, Broad Institute
